This note sets out measurements from ChEMBL document CHEMBL1155133, “Synthesis, cytotoxicity, and antioxidative activity of minor prenylated chalcones from Humulus lupulus” (J Nat Prod, 2008).

The test system of assay [1] is HeLa. Kind of assay: Cytotoxicity against human HeLa cells by MTT assay after 72 hrs. It counts as functional, cell-based. In outline: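 HeLa (ATCC […]) cells grown in MEM with 10% FCS and 2 mM L-glutamine at 37 °C, 5% CO2. MTT colorimetric read-out at 560 nm. Eight concentrations tested in duplicate, with experiments repeated three times. IC50 reported as mean ± SD.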
For orientation: Formazan colour is commonly taken as a measure of viable cells.

Assay [2] in a line: Antioxidant activity assessed as trolox equivalents at 0.1 to 1 uM by ORAC-fluorescein assay. The assay is classed as functional. In outline:
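Fluorescein probe at 300 nM final in 75 mM phosphate buffer, pH 7.4. Samples at five concentrations (0.1-1.0 µM) preincubated with probe at 37 °C for 15 min. AAPH (12 mM final) then added. Fluorescence (ex 485/em 536 nm) read every minute for 80 min at 37 °C. Quadruplicates, ≥4 independent assays. AUC converted to Trolox equivalents (mean ± SD) using a 1-8 µM Trolox curve run in each assay.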

The nature of assay [3]: Antioxidant activity assessed as trolox equivalents at 0.2 to 1 uM by ORAC-fluorescein assay. It counts as functional.
The nature of assay [4]: Antioxidant activity assessed as trolox equivalents at 0.4 to 1.3 uM by ORAC-fluorescein assay. It counts as functional.
The nature of assay [5]: Antioxidant activity assessed as trolox equivalents at 0.2 to 0.6 uM by ORAC-fluorescein assay. It counts as functional.

`COc1cc(O)c(C/C=C(\C)CCC=C(C)C)c(O)c1C(=O)/C=C/c1ccc(O)cc1` gave an IC50 in assay [1] of 8.2 µM. In assay [2], the Activity turned out to be 3.4.

Compound `COc1cc(OC)c(C(=O)/C=C/c2ccc(O)cc2)c(O)c1C` showed an IC50 in assay [1] of 12.2 µM. For the same compound, in assay [2], the Activity worked out at 2.1.

With `COc1cc2c(c(O)c1C(=O)/C=C/c1ccc(O)cc1)CCC(C)(C)O2`, inhibition in assay [1] was half-maximal at 15.4 µM (IC50). In addition, the Activity in assay [2] is 1.7.

Consider `COc1c(CC=C(C)C)c(O)c(CC=C(C)C)c(O)c1C(=O)/C=C/c1ccc(O)cc1`, for which inhibition in assay [1] was half-maximal at 9.7 µM (IC50). Moreover, in assay [2], the Activity came out at 1.9.

For `COc1cc(O)c(CC=C(C)C)c(O)c1C(=O)/C=C/c1ccc(O)cc1`, in assay [2], the Activity was determined as 2.3.

On to `O=C(O)/C=C/c1ccc(O)c(O)c1`, for which, in assay [3], the Activity came to 6.6.

As for `COc1c(CC=C(C)C)c(O)cc(O)c1C(=O)/C=C/c1ccc(O)cc1`, in assay [1], half-maximal inhibition (IC50) was put at 10.4 µM. In assay [2], the Activity came out at 5.2.

In the case of `COc1cc(O)c(C(=O)/C=C/c2ccc(O)cc2)c(OC)c1` [FLAVOKAWAIN C], in assay [1], half-maximal inhibition (IC50) required 19.2 µM. Besides, the Activity in assay [2] turned out to be 4.

Consider `CC(C)=CCC/C(C)=C/Cc1c(O)cc(O)c(C(=O)/C=C/c2ccc(O)cc2)c1O`, for which it took 18.2 µM to reach half-maximal inhibition in assay [1] (IC50). Besides, the Activity in assay [2] was determined as 2.3.

For the compound `COc1cc(/C=C/C(=O)O)ccc1O`, the Activity in assay [4] was 4.4.

In assay [1], `COc1cc(O)c(CCC(C)(C)O)c(O)c1C(=O)/C=C/c1ccc(O)cc1` [XANTHOHUMOL H] gave an IC50 of 9.2 µM. The Activity in assay [2] is 4.8.

In the case of `COc1cc2c(c(O)c1C(=O)/C=C/c1ccc(O)cc1)C=CC(C)(C)O2` [XANTHOHUMOL C], inhibition in assay [1] was half-maximal at 12.5 µM (IC50). Further, the Activity in assay [2] was found to be 1.8.

For `O=c1c(O)c(-c2ccc(O)c(O)c2)oc2cc(O)cc(O)c12`, the Activity in assay [5] was determined as 10.5.

In general, IC50 refers to the point on the concentration scale where inhibition reaches its midpoint. The low end stands for higher potency, the high end for lower potency.
